MDM2 E3 inh – Mdm2 E3 ligase (human) inhibition; Q00987; cell-based MDM2 ubiquitination luciferase reporter, 2 h; 0 = plate control, 100 = twice control, blank-subtracted; signal enhancement, % at 5 µM; actives 0.11% (n = 210,000);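 active = signal enhancement of 30% or more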;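 also: luminescence tracks abundance of the self-degrading MDM2-luciferase fusion protein; higher signal means inhibition of MDM2 E3 ligase activity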
Target sequence (Q00987 whole entry, looked up, the tested form may be a part): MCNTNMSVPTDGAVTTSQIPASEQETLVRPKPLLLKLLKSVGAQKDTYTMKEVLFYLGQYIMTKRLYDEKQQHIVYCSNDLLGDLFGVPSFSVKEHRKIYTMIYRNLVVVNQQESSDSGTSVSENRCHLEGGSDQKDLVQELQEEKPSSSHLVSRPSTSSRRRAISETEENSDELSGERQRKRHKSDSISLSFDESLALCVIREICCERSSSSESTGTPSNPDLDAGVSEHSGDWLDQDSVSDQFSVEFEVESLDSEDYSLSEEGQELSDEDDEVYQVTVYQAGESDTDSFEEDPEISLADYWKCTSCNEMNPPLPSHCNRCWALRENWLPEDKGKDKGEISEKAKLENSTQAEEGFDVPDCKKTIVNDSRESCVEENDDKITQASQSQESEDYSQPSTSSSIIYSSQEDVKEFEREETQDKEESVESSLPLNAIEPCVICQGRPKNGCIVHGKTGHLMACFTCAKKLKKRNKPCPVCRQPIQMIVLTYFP
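Assay system: mammalian cells stably expressing self-ubiquitinating, self-degrading MDM2 E3–luciferase fusion. Quantity: 2000 cells in each well. Medium: DMEM culture medium. Compound dosing: single-point 5 µM. Timing: cell settling 4 h, compound treatment 2 h, both 37 °C. Technique: luciferase luminescence. Read-out basis: percent signal gain over controls, blank-subtracted. Benchmarks: plate controls and plate blanks.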
Tb hexokinase – blocks Trypanosoma brucei hexokinase 1 activity. recombinant TbHK1, G6PDH-coupled NADH A340. inhibition, % at 10 µM. actives 0.11% (n = 220,000). AID 1430;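 active = inhibition of 50% or more in the single-dose primary screen; inactive = inhibition below 50%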
14-3-3 Bad inh – disrupts binding of bovine 14-3-3 zeta to phospho-Bad peptide. P63103. TR-FRET 14-3-3zeta/Dy647-pBad peptide displacement, 1 h. inhibition, % at 21.7 µM. actives 0.71% (n = 220,000). AID 781;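 active = inhibition above about 70%, limit read from the data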;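 also: 0% = full 14-3-3 plus peptide FRET controls and 100% = background without 14-3-3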
Target sequence (P63103 whole entry, looked up): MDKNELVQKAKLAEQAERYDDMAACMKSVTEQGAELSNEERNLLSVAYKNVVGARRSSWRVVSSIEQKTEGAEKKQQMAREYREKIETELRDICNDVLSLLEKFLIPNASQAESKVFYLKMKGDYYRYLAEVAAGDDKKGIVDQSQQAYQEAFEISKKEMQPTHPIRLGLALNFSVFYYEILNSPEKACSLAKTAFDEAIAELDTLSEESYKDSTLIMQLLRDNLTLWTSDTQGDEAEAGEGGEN
Hck Nef HTS – human Hck-Nef kinase inhibition. Recombinant Hck-YEEI plus Nef, Z-Lyte FRET kinase assay. actives 0.68% (n = 220,000). P08631. AID 463187. inhibition, % at 20 µM;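 active = Hck-Nef kinase inhibition above about 50%, limit read from the data; inactive = inhibition below that limit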;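 also: 0% = DMSO with Hck plus Nef and 100% = Hck alone without Nef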
Wee1 stabilizer – inhibitors of human Wee1 degradation. P30291. HeLa Luc-Wee1K328M stability, luciferase luminescence; 100% = proteasome inhibitor MG132 effect. reporter increase, % at 5 µM. actives 1.2% (n = 220,000). AID 1321;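 active = activation above the mean of all tested compounds plus 3 SD, set per screening run, cut at about 8.8% in these data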;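 also: cells exposed to compound for 20 h before luminescence read; 0% = DMSO alone and 100% = MG132 at 30 µM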
An asterisk follows results filed as active. In the library only some 2.7% were active in any assay of this set; here they are far more common.

Results for CC(=O)C1=C(O)C(=O)N(c2nccs2)C1c1ccc(Br)cc1 (stereo not given) ?
MDM2 E3 inh: -41.0; Tb hexokinase: -38.3; 14-3-3 Bad inh: 52.9; Hck Nef HTS: -0.6; Wee1 stabilizer: 9.1*

What do the screens show for `CC(C)c1ccccc1NC(=O)COC(=O)c1c2c(nc3ccccc13)CCN(Cc1ccccc1)C2`?
MDM2 E3 inh: -3.9; Tb hexokinase: -6.3; 14-3-3 Bad inh: 5.5; Hck Nef HTS: 1.3; Wee1 stabilizer: 9.5*

Results for c1ccc(CC2CCN(c3nc(N4CCOCC4)nc(N4CCOCC4)n3)CC2)cc1 ?
Tb hexokinase: -0.9; Hck Nef HTS: 2.8; Wee1 stabilizer: 0.6

How did Cc1cccn2c(=O)c3cc(C(=O)NCc4cccnc4)c(=N)n(C(C)C)c3nc12 do in these assays?
MDM2 E3 inh: -11.8; Tb hexokinase: -4.1; 14-3-3 Bad inh: -0.7; Hck Nef HTS: 161.2*; Wee1 stabilizer: -0.7

What do the screens show for `Cc1cc(C)n(-c2nnc(C)n2/N=C/c2ccccc2O)n1`?
MDM2 E3 inh: -20.0; Tb hexokinase: -12.8; 14-3-3 Bad inh: -11.1; Hck Nef HTS: -3.6; Wee1 stabilizer: 9.3*

Results for CC(C)CN(C(=O)COC(=O)c1nc(Cl)ccc1Cl)C1CCS(=O)(=O)C1 (stereo not given) ?
MDM2 E3 inh: 5.8; Tb hexokinase: 2.0; 14-3-3 Bad inh: -5.2; Hck Nef HTS: -14.7; Wee1 stabilizer: -4.0

How did Cc1nc(SCC(=O)NCc2ccco2)c2c(=O)n(C)c(=O)n(CC(C)C)c2n1 do in these assays?
MDM2 E3 inh: -12.0; Tb hexokinase: 0.5; 14-3-3 Bad inh: -13.1; Hck Nef HTS: -3.9; Wee1 stabilizer: 0.8

Results for C/C(=N\NC(=O)c1cccc(N/N=C(\C)c2ccco2)c1)c1ccco1 ?
MDM2 E3 inh: -5.2; Tb hexokinase: -15.6; 14-3-3 Bad inh: -5.2; Hck Nef HTS: 16.8; Wee1 stabilizer: 7.8

How did O=C(Nc1nc(=S)ss1)c1ccc(Cl)cc1Cl do in these assays?
MDM2 E3 inh: 18.9; Tb hexokinase: -33.5; 14-3-3 Bad inh: 79.8*; Hck Nef HTS: 3.8; Wee1 stabilizer: 1.6

Results for Cn1c2ccccc2c(=O)c2c(=O)n(C3CCCCCC3)c(C3CCCCC3)nc21 ?
MDM2 E3 inh: -7.2; Tb hexokinase: 10.0; 14-3-3 Bad inh: 86.5*; Hck Nef HTS: 42.2; Wee1 stabilizer: 0.3

How did CCOC(=O)C1=C(C)N(C)C(=S)NC1c1ccc(Cl)cc1 (stereo not given) do in these assays?
MDM2 E3 inh: -7.1; Tb hexokinase: 0.3; 14-3-3 Bad inh: -2.5; Hck Nef HTS: -0.1; Wee1 stabilizer: 9.9*

What do the screens show for `CCOC(=O)c1ccc(CC(=O)c2oc3cc(O)ccc3c2C)o1`?
MDM2 E3 inh: -13.2; Tb hexokinase: -5.1; 14-3-3 Bad inh: -1.4; Hck Nef HTS: 6.8; Wee1 stabilizer: 10.2*

What do the screens show for `COc1ccc(NC(=O)C2CC(=O)N/C(=N/N=C/c3ccco3)S2)cc1` (stereo not given)?
MDM2 E3 inh: -6.7; Tb hexokinase: -43.1; 14-3-3 Bad inh: 0.8; Hck Nef HTS: 13.8; Wee1 stabilizer: 9.4*

How did COc1cc(CN2CCNC(=O)C2CC(=O)N(C)Cc2ncc[nH]2)cc(OC)c1 (stereo not given) do in these assays?
MDM2 E3 inh: -15.3; Tb hexokinase: -3.0; 14-3-3 Bad inh: -6.2; Hck Nef HTS: 19.3; Wee1 stabilizer: 2.8

What do the screens show for `Cc1ccc(-c2nnn(CC(=O)N(CC3CCCO3)C(C(=O)NC3CCCC3)c3ccc(O)cc3)n2)o1` (stereo not given)?
MDM2 E3 inh: -12.7; Tb hexokinase: 1.1; 14-3-3 Bad inh: -22.3; Hck Nef HTS: 25.7; Wee1 stabilizer: 10.0*

What do the screens show for `CC/C(=C/c1sc2ccc(C)cc2[n+]1CCCS(=O)(=O)[O-])SC`?
MDM2 E3 inh: 18.2; Tb hexokinase: -15.3; 14-3-3 Bad inh: -2.2; Hck Nef HTS: 26.9; Wee1 stabilizer: -2.0

How did Cc1ccc(S(=O)(=O)N(Cc2cc3cccc(C)c3[nH]c2=O)c2ccccc2)cc1 do in these assays?
Tb hexokinase: -10.4; 14-3-3 Bad inh: -10.2; Hck Nef HTS: 1.7; Wee1 stabilizer: 9.1*

How did Cc1cccc2cc(C#N)c(SCC(=O)NCC3CCCO3)nc12 (stereo not given) do in these assays?
MDM2 E3 inh: -5.5; Tb hexokinase: -4.3; 14-3-3 Bad inh: -7.7; Hck Nef HTS: 0.8; Wee1 stabilizer: -2.7

What do the screens show for `OCCN1CCN(C(=S)NCCc2ccccc2)CC1`?
MDM2 E3 inh: -5.6; Tb hexokinase: 0.0; 14-3-3 Bad inh: -16.1; Hck Nef HTS: -0.3; Wee1 stabilizer: -2.5

Results for COc1cc(CN2CCC(C(=O)NC3CCCC3)CC2)ccc1O ?
MDM2 E3 inh: 10.3; Tb hexokinase: -3.8; 14-3-3 Bad inh: 77.5*; Hck Nef HTS: 1.4; Wee1 stabilizer: -1.5

Results for CCCCP(=O)(CCCC)Cc1ccccc1O ?
MDM2 E3 inh: -4.0; Tb hexokinase: 2.7; 14-3-3 Bad inh: -7.7; Hck Nef HTS: 1.0; Wee1 stabilizer: 9.4*

How did Cc1ccc(-c2cc3c(nn2)-c2ccccc2C3=O)cc1 do in these assays?
Tb hexokinase: -11.6; 14-3-3 Bad inh: -1.1; Hck Nef HTS: 22.5; Wee1 stabilizer: -4.9

Results for CC(=O)Nc1ccc(S(=O)(=O)C(C#N)c2nc3ccccc3nc2NCCCO)cc1 (stereo not given) ?
MDM2 E3 inh: -9.9; Tb hexokinase: -39.1; 14-3-3 Bad inh: -3.5; Hck Nef HTS: 165.0*; Wee1 stabilizer: -1.0

What do the screens show for `CSc1ccc(/C=C/C(=O)NC(=O)c2ccccc2O)cc1`?
MDM2 E3 inh: -42.0; Tb hexokinase: -38.4; 14-3-3 Bad inh: -8.4; Hck Nef HTS: 12.4; Wee1 stabilizer: 0.5

What do the screens show for `CC(C)c1ccc2[nH]c(O)c(N=NC(=O)c3cccc(S(=O)(=O)Nc4ccc(Cl)cc4)c3)c2c1`?
MDM2 E3 inh: -6.9; Tb hexokinase: -13.9; 14-3-3 Bad inh: 0.2; Hck Nef HTS: 2.6; Wee1 stabilizer: 3.4

Results for Cc1cc(C)nc(Oc2ccc(Br)cc2)n1 ?
Tb hexokinase: -7.3; 14-3-3 Bad inh: 1.5; Hck Nef HTS: 29.4; Wee1 stabilizer: -1.8

What do the screens show for `O=c1[nH]c(=S)n(-c2cccc(Cl)c2)c(O)c1/C=N/N1CCOCC1`?
MDM2 E3 inh: -10.0; Tb hexokinase: -35.2; 14-3-3 Bad inh: 2.4; Hck Nef HTS: 15.3; Wee1 stabilizer: 1.4

What do the screens show for `Cc1[nH]n(-c2ccccc2)c(=O)c1C=Nc1ccc2[nH]c(=O)[nH]c2c1`?
MDM2 E3 inh: -4.4; Tb hexokinase: -16.6; 14-3-3 Bad inh: -4.0; Hck Nef HTS: 1.2; Wee1 stabilizer: 1.6

How did O=C(COC(=O)c1cccc(Cl)c1)NCCN1C(=O)CSC1=O do in these assays?
MDM2 E3 inh: 3.4; Tb hexokinase: 0.1; 14-3-3 Bad inh: -3.1; Hck Nef HTS: -2.9; Wee1 stabilizer: 1.7

What do the screens show for `COc1ccccc1CCNC(=O)CSc1nnc2ccc(-c3ccncc3)nn12`?
MDM2 E3 inh: -0.4; Tb hexokinase: -4.1; 14-3-3 Bad inh: -6.9; Hck Nef HTS: 20.0; Wee1 stabilizer: 1.5

Source: PubChem BioAssay
